Screening results deposited in PubChem BioAssay by several laboratories.
Only some compounds are listed: those with a hit (about 10% of all), similar ones and a draw of the others.
Diaph act CS: compounds boosting diaphorase resazurin reduction – biochemical, uHTS, resorufin fluorescence, counter-screen for diaphorase-coupled primary assays, primary screen; Diaphorase/resazurin coupled assay, 16 min; stronger effect = higher value; 1 = vehicle wells, 0 = NADH-free wells; activation factor at 20 µM; 190,000 compounds, 0.005% hits; AID 1229, 2008;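 active means diaphorase activity raised at least twofold by the compound at 20 µM; inactive means activation factor below 2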
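Material: Purified diaphorase enzyme from Clostridium kluyveri | Buffer or medium: 50 mM HEPES pH 7.4 with 4.542 mM MgCl2, 0.005% Tween 20 | Times: 16 min enzyme reaction, ambient temperature | Signal: Red resorufin fluorescence at 544/590 nm excitation/emission | Measure: Increased resorufin signal from activators or reducing compounds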
Lmaj promast: Leishmania major promastigote growth inhibition, primary screen | Leishmania major promastigotes, resazurin fluorescence viability | inhibition, % at 10 µM | 200,000 compounds, 9% hits; in the data active means inhibition above about 50%;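 further: promastigotes grown with compound for 44 hours at 28 °C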
PMI act hi M6P: human PMI activators, high substrate, primary screen, biochemical, fluorescence intensity, near-saturating mannose 6-phosphate; Mannose-6-phosphate isomerase (Homo sapiens), P34949; coupled PMI enzyme assay, resazurin fluorescence, 20 min; stronger effect = higher value; 1 = untreated enzyme, 0 = substrate-free blank; activation factor at 20 µM; 190,000 compounds, 0.34% hits;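 active means activation factor of 2 or more at 20 µM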
Target sequence (P34949 whole entry, looked up): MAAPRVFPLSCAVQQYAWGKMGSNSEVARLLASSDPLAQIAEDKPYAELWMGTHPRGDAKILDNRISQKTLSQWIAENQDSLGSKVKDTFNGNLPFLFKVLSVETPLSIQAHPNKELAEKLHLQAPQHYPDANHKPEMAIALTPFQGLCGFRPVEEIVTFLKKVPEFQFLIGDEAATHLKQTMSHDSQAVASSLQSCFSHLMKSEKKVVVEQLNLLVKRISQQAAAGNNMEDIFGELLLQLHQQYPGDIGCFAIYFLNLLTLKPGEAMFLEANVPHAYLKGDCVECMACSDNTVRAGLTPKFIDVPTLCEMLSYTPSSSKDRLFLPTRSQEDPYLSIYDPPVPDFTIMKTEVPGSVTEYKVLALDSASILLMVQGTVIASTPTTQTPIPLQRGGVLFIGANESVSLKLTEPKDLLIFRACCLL
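Technique: Diaphorase-driven resazurin-to-resorufin fluorescence, excitation 544, emission 590 nm | Assay system: Human PMI in coupled enzyme assay | Times: Enzyme reaction with compound 20 min at room temperature | Medium: HEPES-buffered pH 7.4 with magnesium and detergent | Reagent: Mannose-6-phosphate 1.0 mM (near-saturating) plus 0.22 mM NADP+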
PMI act: activators of human PMI, primary screen, biochemical, fluorescence intensity, near-Km mannose 6-phosphate; purified human PMI, coupled resazurin fluorescence, 20 min; stronger effect = higher value; 1 = vehicle control, 0 substrate-free wells; activation factor at 20 µM; 190,000 compounds, 0.005% hits; AID 1214, 2008;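 active means activation factor of 2 or more at 20 µM, relative to plate controls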
WT yeast gro inh: growth inhibition of WT strain, primary screen, mitochondrial fusion inhibitor project, WT and mutant strains, chemical genetic; mitochondrial fusion phenotypic screen; inhibition, % at 10 µM; 190,000 compounds, 2.1% hits; in the data active means inhibition above about 58%; tested in S. cerevisiae
Starred values were filed as active, the others as inactive; . = no result shown.

SMILES	Diaph act CS	Lmaj promast	PMI act hi M6P	PMI act	WT yeast gro inh
CCOc1ccccc1N(C)C(=O)c1nn(-c2ccc(OC)cc2OC)c(=O)c2ccccc12	0.9	13	0.9	0.9	-2
Cc1ccc(OCc2nc(-c3cccs3)no2)c([N+](=O)[O-])c1	0.9	-6	0.9	1	-4
O=C(C1CC1c1ccccc1)N1CCN(c2cccc(Cl)c2)CC1 (stereo not drawn)	0.9	4	0.9	0.9	77*
O=C(O)CN1CCc2ccccc2C1	1	5	1.1	1	10
CC(C)CN1CCN(Cc2cccn2-c2cccnc2)CC1CCO (stereo not drawn)	1.2	-4	1	1.1	4
Nn1c(SCC(=O)Nc2ccc3c(c2)OCO3)nnc1C(F)(F)F	1	-1	1	1	-1
CCOC(=O)Cc1csc(NC(=O)CCCCCN2C(=O)c3ccccc3C2=O)n1	1	-4	1	1	-20
COc1ccc2c(c1)CCc1c(C(=O)NCCCn3ccnc3)noc1-2	0.9	100*	0.7	0.7	-2
O=C(C[n+]1cccc(CNC(=O)c2ccc(OC(F)F)cc2)c1)Nc1cccc(C(F)(F)F)c1	1	-5	0.9	0.8	-5
CC(=O)Nc1nonc1NC(=O)COc1ccccc1	0.9	-4	1	1	-14
O=C(NN1C(=O)c2ccccc2NC1c1ccc([N+](=O)[O-])o1)c1ccccc1 (stereo not drawn)	1	86*	1	1.2	6
CCOc1cc(/C=N/Nc2nc(Nc3ccccc3)nc(N3CCCCC3)n2)ccc1OCC(=O)O	0.9	-11	1.1	1.1	25
CC(C)Oc1ccc(OCCNC2CCCC2)cc1	1	79*	1.2	1.1	6
O=C(COc1ccc(Br)cc1CNCCc1ccccc1)NCc1ccccc1	1.1	88*	1	1	31
COC(=O)[C@@]1(Cc2ccccc2)[C@@H]2C(=CC(=O)[C@H]2CC(=O)C(=O)N(C)C)CN1C(=O)c1ccccc1	0.7	100*	0.9	1	-6
COc1ccccc1Nc1nc(-c2cccc(N3C(=O)c4ccccc4C3=O)c2)cs1	0.8	-9	1.1	1.1	-1
Cc1ccc(NC(=S)N(CCCN(C)C)Cc2cc3cc4c(cc3[nH]c2=O)OCO4)cc1	1	3	0.9	0.9	-15
O=C(OC1C2CCC1C1CN(CCc3ccccc3)CC12)c1ccccc1 (stereo not drawn)	1	51*	1	1.2	1
CN(C)CCN(Cc1ccc(Cl)cc1)c1ccccn1	1.1	99*	1.2	1.2	-7
O=C1O/C(=C/c2ccccc2)c2ccccc21	1	-4	1	0.9	-2
COc1ccc(N2CCN(C(=S)NCCc3ccccc3)CC2)cc1	.	-8	.	.	.
C/C(=N\NC(=S)Nc1ccc(F)cc1)c1ccc2c(c1)OCCO2	0.8	77*	1.1	1.1	31
O=c1[nH]c(=O)c2ncc(-c3ccc(Cl)cc3)nc2[nH]1	1.1	80*	1	1.1	-6
Clc1ccc(OCCCCN2CCc3ccccc3C2)cc1	0.9	85*	0.9	1	35
COc1ccc(CCNCc2ccc(OCC(=O)N3CCCCC3)c(OC)c2)cc1OC	1.2	-5	1	1.1	-16
COc1cc(/C=C/C(=O)Nc2nnc(CC(C)C)s2)cc(OC)c1OC	1	59*	1	0.9	-9
CCN(CC)S(=O)(=O)c1ccc(OC)c(NC(=O)C(Cc2ccccc2)N2C(=O)c3ccccc3C2=O)c1 (stereo not drawn)	0.9	-6	1	0.9	-11
COC(=O)Nc1ccc(S(=O)(=O)N2CCCC(C(=O)O)C2)cc1 (stereo not drawn)	0.8	-5	0.9	0.9	-3
CNC(=O)c1ccsc1NC(=O)c1ccc2c(c1)CCCC2	0.7	21	0.9	0.9	72*
